Consider eight molecules from ChEMBL document CHEMBL3352033, “Jatrophanes from Euphorbia squamosa as potent inhibitors of Candida albicans multidrug transporters” (J Nat Prod, 2014).

Experiment [1] relates to Candida albicans. The experiment in a line: Inhibition of Candida albicans CaCdr1p-mediated drug efflux overexpressed in Saccharomyces cerevisiae assessed as nile red accumulation after 30 mins by flow cytometry. In short, it runs like this:
(§1)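 Host is S. cerevisiae AD1-8u− deleted for its own multidrug transporters, carrying the C. albicans transporter ORF integrated at the PDR5 locus (AD-CDR1 or AD-MDR1). Cells are grown in YEPD at 30 °C from OD600 0.1 to 0.25, then resuspended as a 5% suspension in YEPD diluted 1:2 with water. NR is 7 μM final with inhibitor at 70 μM, 30 min at 30 °C. Read-out is flow cytometry of 10 000 cells. Three independent experiments.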

In experiment [2] the test system is Candida albicans. The experiment in a line: Inhibition of Candida albicans CaMdr1p-mediated drug efflux overexpressed in Saccharomyces cerevisiae assessed as nile red accumulation after 30 mins by flow cytometry. In short, it runs like this: as §1
The test system of experiment [3] is Saccharomyces cerevisiae. The experiment in a line: Resistance index, ratio of IC50 for Saccharomyces cerevisiae AD1-8u(-) overexpressing CaMdr1p to IC50 for Saccharomyces cerevisiae AD1-8u(-). It is filed as functional. Put shortly: (§2)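 RI computed as the IC50 for the AD-CDR1 or AD-MDR1 strain divided by that for control strain AD1-8u−. Each IC50 comes from optical density after 48 h growth at 30 °C of 10^4 cells with inhibitor at 0.15−80 μM, 50% growth versus untreated. Means ± SD of three independent experiments.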

Experiment [4] deals with Saccharomyces cerevisiae. The experiment in a line: Growth inhibition of Saccharomyces cerevisiae AD1-8u(-) overexpressing CaMdr1p assessed as FIC of fluconazole by checkerboard method. It is filed as functional. Put shortly:
(§3)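 Checkerboard per CLSI: yeast cells (10^4) in 96-well format with fluconazole 0.15−800 μM crossed with inhibitor 0.15−80 μM, grown 48 h at 30 °C in YEPD; growth read by optical density. FIC for FLC = IC50 of FLC in combination/IC50 alone; FIC for inhibitor likewise; FICI from both. Means ± SD of three independent experiments.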

Experiment [5] has as its system Saccharomyces cerevisiae. As to the kind of experiment: Growth inhibition of Saccharomyces cerevisiae AD1-8u(-) assessed as FIC of compound by checkerboard method. It is filed as functional. Put shortly: as §3
Experiment [6] has as its system Saccharomyces cerevisiae. The experiment in a line: Growth inhibition of Saccharomyces cerevisiae AD1-8u(-) overexpressing CaCdr1p assessed as FIC of compound by checkerboard method. It counts as functional. Put shortly:
as §3

Experiment [7] relates to Saccharomyces cerevisiae. As to the kind of experiment: Growth inhibition of Saccharomyces cerevisiae AD1-8u(-) overexpressing CaMdr1p assessed as FIC index by checkerboard method. It is filed as functional. In short, it runs like this:
as §3

Experiment [8] concerns Saccharomyces cerevisiae. As to the kind of experiment: Growth inhibition of Saccharomyces cerevisiae AD1-8u(-) assessed as FIC of fluconazole by checkerboard method. It is filed as functional. Put shortly:
as §3

Experiment [9] has as its system Saccharomyces cerevisiae. As to the kind of experiment: Toxicity against Saccharomyces cerevisiae AD1-8u(-) overexpressing CaCdr1p. It is filed as organism-based. Put shortly: (§4)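 Yeast cells (10^4) seeded with inhibitor 0.15−80 μM or none, grown 48 h at 30 °C in YEPD; optical density measured. Growth without inhibitor set as 100%, and the concentration giving 50% growth taken as IC50. Means ± SD of three independent experiments, duplicate samples.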

Experiment [10] relates to Saccharomyces cerevisiae. As to the kind of experiment: Growth inhibition of Saccharomyces cerevisiae AD1-8u(-) assessed as FIC index by checkerboard method. It counts as functional. Put shortly: as §3
Experiment [11] relates to Saccharomyces cerevisiae. The experiment in a line: Growth inhibition of Saccharomyces cerevisiae AD1-8u(-) overexpressing CaCdr1p assessed as FIC of fluconazole by checkerboard method. It is filed as functional. Put shortly: as §3
For experiment [12], the system named is Saccharomyces cerevisiae. As to the kind of experiment: Toxicity against Saccharomyces cerevisiae AD1-8u(-). It counts as organism-based. Put shortly:
as §4

Experiment [13] deals with Saccharomyces cerevisiae. The experiment in a line: Toxicity against Saccharomyces cerevisiae AD1-8u(-) overexpressing CaMdr1p. It counts as organism-based. In short, it runs like this: as §4
The test system of experiment [14] is Saccharomyces cerevisiae. As to the kind of experiment: Growth inhibition of Saccharomyces cerevisiae AD1-8u(-) overexpressing CaMdr1p assessed as FIC of compound by checkerboard method. It is filed as functional. Put shortly: as §3
For experiment [15], the system named is Saccharomyces cerevisiae. As to the kind of experiment: Resistance index, ratio of IC50 for Saccharomyces cerevisiae AD1-8u(-) overexpressing CaCdr1p to IC50 for Saccharomyces cerevisiae AD1-8u(-). It counts as functional. In short, it runs like this: as §2
For experiment [16], the system named is Saccharomyces cerevisiae. As to the kind of experiment: Growth inhibition of Saccharomyces cerevisiae AD1-8u(-) overexpressing CaCdr1p assessed as FIC index by checkerboard method. It is filed as functional. Put shortly: as §3

Active and inactive are the calls of the source. No cut-off for these calls is given here.

For orientation: inhibition means the percentage by which the read-out fell short of the control. On to `C=C1CCC(=O)C(C)(C)/C=C/[C@H](C)C(=O)[C@@]2(OC(C)=O)C[C@H](C)[C@H](OC(=O)c3ccccc3)[C@@H]2[C@H]1OC(C)=O`, for which the inhibition entry in the experiment with Candida albicans [1] and in the experiment on Candida albicans [2] was “Active” each time.
With `CC(=O)O[C@@H]1[C@@H](OC(C)=O)C(C)(C)/C=C/[C@H](C)[C@@H](OC(C)=O)[C@@]2(OC(C)=O)C[C@@H](C)[C@H](OC(=O)c3ccccc3)/C2=C\[C@](C)(O)[C@@H]1O`, the inhibition result in the experiment on Candida albicans [1] is “inactive”.
A word on the IC50: it is the concentration that gives 50% inhibition. A low value points to greater potency in that assay. `C=C1CC(OC(C)=O)C(=O)C(C)(C)/C=C/[C@H](C)[C@@H](OC(C)=O)[C@@]2(OC(C)=O)C[C@@H](C)[C@H](OC(=O)c3ccccc3)[C@@H]2[C@H]1OC(C)=O` (some centres not stated): the “Ratio IC50” value in the experiment with Saccharomyces cerevisiae [3] is reported as 10.9; with Saccharomyces cerevisiae [15], 13.8. The FIC50 in the experiment on Saccharomyces cerevisiae [4] is given as 1; in the experiment on Saccharomyces cerevisiae [5], 0.07; in the experiment on Saccharomyces cerevisiae [6] it was 0.02; in the experiment with Saccharomyces cerevisiae [8], 1.2; in the experiment on Saccharomyces cerevisiae [11] it was 0.04; in the experiment on Saccharomyces cerevisiae [14] it was 0.02. Moreover, the “fractional inhibitory concentration index (FICI)” value in the experiment on Saccharomyces cerevisiae [7] amounted to 1.02; with Saccharomyces cerevisiae [10], 1.27; with Saccharomyces cerevisiae [16], 0.06. Further, the inhibition entry in the experiment with Candida albicans [1] was “Active”. In addition, the results for the IC50 in the experiment on Saccharomyces cerevisiae [9], with Saccharomyces cerevisiae [12] and in the experiment on Saccharomyces cerevisiae [13] were 31.7 µM, 2.3 µM and 25 µM, respectively.
For `CC(=O)O[C@@H]1[C@@H](OC(C)=O)C(C)(C)/C=C/[C@H](C)C(=O)[C@@]2(OC(C)=O)C[C@@H](C)[C@H](OC(=O)c3ccccc3)/C2=C/[C@](C)(O)[C@@H]1OC(C)=O`, the figures for the “Ratio IC50” value with Saccharomyces cerevisiae [3] and in the experiment on Saccharomyces cerevisiae [15] were 12.3 and 11.6, respectively. Besides, the FIC50 with Saccharomyces cerevisiae [4] is 0.5; in the experiment on Saccharomyces cerevisiae [5], 0.07; with Saccharomyces cerevisiae [6] it was 0.01; in the experiment with Saccharomyces cerevisiae [8], 1.2; in the experiment with Saccharomyces cerevisiae [11], 0.02; in the experiment on Saccharomyces cerevisiae [14], 0.02. In addition, the “fractional inhibitory concentration index (FICI)” value in the experiment with Saccharomyces cerevisiae [7] was determined as 0.52; with Saccharomyces cerevisiae [10], 1.27; in the experiment with Saccharomyces cerevisiae [16], 0.03. Further, the inhibition with Candida albicans [1] is 88%. Further, the IC50 worked out at 26.7 µM in the experiment with Saccharomyces cerevisiae [9], 2.3 µM in the experiment on Saccharomyces cerevisiae [12] and 28.3 µM in the experiment on Saccharomyces cerevisiae [13]. Moreover, in the experiment on Candida albicans [2], the inhibition entry is “Active”.
Take `CC(=O)O[C@@H]1[C@@H](O)[C@@H](OC(C)=O)/C(C)=C/[C@H]2[C@@H](OC(=O)c3ccccc3)[C@H](C)C[C@]2(OC(C)=O)[C@H](OC(C)=O)[C@@H](C)/C=C/C1(C)C`: the “Ratio IC50” value is on record as 1.5 with Saccharomyces cerevisiae [3] and 1.6 in the experiment with Saccharomyces cerevisiae [15]. For the same molecule, the FIC50 is reported as 1 in the experiment with Saccharomyces cerevisiae [4]; 0.07 in the experiment on Saccharomyces cerevisiae [5]; 0.34 in the experiment on Saccharomyces cerevisiae [6]; 1.2 in the experiment with Saccharomyces cerevisiae [8]; 0.08 in the experiment with Saccharomyces cerevisiae [11]; 0.36 in the experiment with Saccharomyces cerevisiae [14]. Further, the entries for the “fractional inhibitory concentration index (FICI)” value in the experiment with Saccharomyces cerevisiae [7], with Saccharomyces cerevisiae [10] and in the experiment with Saccharomyces cerevisiae [16] were 1.36, 1.27 and 0.42, respectively. For the same molecule, the inhibition entry with Candida albicans [1] was “Active”. The IC50 in the experiment with Saccharomyces cerevisiae [9] worked out at 3.7 µM; in the experiment on Saccharomyces cerevisiae [12] it was 2.3 µM; in the experiment on Saccharomyces cerevisiae [13] it was 3.5 µM.
For `C=C1[C@H](OC(=O)c2ccccc2)[C@H]2[C@@H](OC(C)=O)[C@@H](C)C[C@]2(OC(C)=O)C(=O)[C@@H](C)/C=C/C(C)(C)C(=O)[C@H](OC(C)=O)[C@H]1OC(C)=O`, the inhibition entry in the experiment on Candida albicans [1] was “inactive”.
Regarding `C=C1[C@H](OC(C)=O)[C@@H](OC(C)=O)[C@@H](OC(C)=O)C(C)(C)/C=C/[C@H](C)C(=O)[C@@]2(OC(C)=O)C[C@H](C)[C@H](OC(C)=O)[C@@H]2[C@H]1OC(=O)c1ccccc1`, the inhibition result in the experiment with Candida albicans [1] was “inactive”.
For the molecule `CC(=O)O[C@@H]1[C@H](C)/C=C/C(C)(C)C(=O)C[C@@H](OC(=O)c2ccccc2)/C(C)=C/[C@H]2[C@@H](OC(=O)c3ccccc3)[C@H](C)C[C@]12OC(C)=O`, in the experiment on Candida albicans [1], the inhibition entry was “inactive”.
